Laboratory results published in ChEMBL document CHEMBL1137646, “Intracellular metabolism and persistence of the anti-human immunodeficiency virus activity of 2',3'-didehydro-3'-deoxy-4'-ethynylthymidine, a novel thymidine analog” (Antimicrob Agents Chemother, 2007).
The source made the active and inactive calls. The rule behind the calls is not given here.

Assays:
[1] = target: Human immunodeficiency virus type 1 reverse transcriptase (Human immunodeficiency virus 1) (UniProt Q72547); experiment: Ratio of Ki to Km for HIV1 reverse transcriptase
[2] = test system: Human immunodeficiency virus 1; experiment: Antiviral activity against 0.1 MOI HIV1 3B in 24 hrs pretreated human TZM-b1 cells infected 24 hrs post drug removal assessed as inhibition of viral replication at 1 to 6 uM measured 24 hrs postinfection by luciferase assay; format: functional, organism-based
How it was run: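 TZM-bl cells were plated in phenol red-free RPMI 1640, allowed to adhere 15–18 h at 37°C, then exposed to a range of drug concentrations for 24 h. Medium was changed to remove extracellular drug, and cells were infected with HIV-1 IIIB (MOI 0.1) at 0, 24 or 48 h after removal. Luciferase was read 24 h post-infection with uninfected-cell background subtracted, in quintuple wells, and expressed relative to no-drug wells.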

CCRF-CEM [3] = experiment: Drug metabolism in human CEM cells assessed as radioactive stavudine triphosphate accumulation at 2 uM after 12 hrs assessed per 10^6 cells; format: ADME, cell-based
How it was run: (§1)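 CEM cells (2 x 10^7/ml) in RPMI 1640 with 10% dialyzed FBS were incubated at 37°C with 2 µM [3H]analog (75 mCi/mmol) and harvested at 2, 4, 8, 12, 16 and 24 h. Cells were washed in ice-cold PBS with 20 µM dipyridamole and extracted with 15% TCA. Neutralized extracts were separated on a Partisil SAX column with an H2O to 300 mM potassium phosphate gradient and radiometric detection, reported as pmol/10^6 cells, mean ± SD of three experiments.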

CCRF-CEM [4] = experiment: Drug metabolism in human CEM cells assessed as radioactive stavudine diphosphate accumulation at 2 uM assessed per 10^6 cells; format: ADME, cell-based; settings: TDE = time-dependent effect; how it was run: as §1
[5] = test system: Human immunodeficiency virus 1; experiment: Antiviral activity against 0.1 MOI HIV1 3B infected in human TZM-b1 cells assessed as inhibition of viral replication after 24 hrs by luciferase assay; format: functional, organism-based
How it was run: (§2)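 TZM-bl cells in phenol red-free RPMI 1640 were infected with HIV-1 IIIB (MOI 0.1) at the time of adding drug at various concentrations, and drug and virus stayed together for 24 h. Lysate luciferase was measured with uninfected background subtracted, in quintuple wells. Inhibition was the mean signal relative to drug-free infected cells.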

CCRF-CEM [6] = experiment: Drug metabolism in human CEM cells assessed as radioactive stavudine triphosphate accumulation at 2 uM assessed per 10^6 cells; format: ADME, cell-based; settings: TDE = time-dependent effect; how it was run: as §1
CCRF-CEM [7] = experiment: Drug metabolism in human CEM cells assessed as radioactive zidovudine triphosphate accumulation at 2 uM assessed per 10^6 cells; format: ADME, cell-based; settings: TDE = time-dependent effect; how it was run: as §1
CCRF-CEM [8] = experiment: Drug metabolism in human CEM cells assessed as radioactive 2', 3'-didehydro-3'-deoxy-4'-ethynylthymidine diphosphate accumulation at 2 uM assessed per 10^6 cells; format: ADME, cell-based; settings: TDE = time-dependent effect; how it was run: as §1
CCRF-CEM [9] = experiment: Stability in human CEM cells assessed as intracellular radioactive phosphorylated metabolite accumulation at 2 uM incubated for 24 hrs measured after 8 hrs of compound removal assessed per 10^6 cells; format: ADME, cell-based
How it was run: (§3)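 CEM cells were loaded with 2 µM [3H]analog (75 mCi/mmol) for 24 h, washed, and resuspended in drug-free medium. Intracellular metabolites were then measured by SAX-HPLC with radiometric detection at 0, 2, 4, 8, 12 and 24 h after removal. Values are pmol/10^6 cells, mean ± SD of three experiments.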

[10] = test system: Human immunodeficiency virus 1; experiment: Antiviral activity against 0.1 MOI HIV1 3B in 24 hrs pretreated human TZM-b1 cells infected 24 hrs post drug removal assessed as inhibition of viral replication at 1 to 6 uM measured 24 hrs postinfection by luciferase assay
CCRF-CEM [11] = experiment: Drug metabolism in human CEM cells assessed as radioactive stavudine monophosphate accumulation at 2 uM after 12 hrs assessed per 10^6 cells; format: ADME, cell-based; how it was run: as §1
CCRF-CEM [12] = experiment: Stability in human CEM cells assessed as intracellular radioactive triphosphate metabolite accumulation at 2 uM incubated for 24 hrs measured after 24 hrs of compound removal assessed per 10^6 cells; format: ADME, cell-based; how it was run: as §3
CCRF-CEM [13] = experiment: Drug metabolism in human CEM cells assessed as radioactive stavudine diphosphate accumulation at 2 uM after 12 hrs assessed per 10^6 cells; format: ADME, cell-based; how it was run: as §1
CCRF-CEM [14] = experiment: Drug metabolism in human CEM cells assessed as radioactive zidovudine diphosphate accumulation at 2 uM assessed per 10^6 cells; format: ADME, cell-based; settings: TDE = time-dependent effect; how it was run: as §1
CCRF-CEM [15] = experiment: Drug metabolism in human CEM cells assessed as radioactive 2', 3'-didehydro-3'-deoxy-4'-ethynylthymidine monophosphate accumulation at 2 uM assessed per 10^6 cells; format: ADME, cell-based; settings: TDE = time-dependent effect; how it was run: as §1
[16] = test system: Human immunodeficiency virus 1; experiment: Antiviral activity against 0.1 MOI HIV1 3B infected in human TZM-b1 cells assessed as inhibition of viral replication at 2 uM after 24 hrs by luciferase assay; format: functional; settings: Human immunodeficiency virus 1, 3B, TZM-b1, 24 h; how it was run: as §2
CCRF-CEM [17] = experiment: Drug metabolism in human CEM cells assessed as radioactive zidovudine monophosphate accumulation at 2 uM assessed per 10^6 cells; format: ADME, cell-based; settings: TDE = time-dependent effect; how it was run: as §1
[18] = test system: Human immunodeficiency virus 1; experiment: Antiviral activity against 0.1 MOI HIV1 3B infected in human TZM-b1 cells assessed as inhibition of viral replication at 6 uM after 24 hrs by luciferase assay; format: functional; settings: Human immunodeficiency virus 1, 3B, TZM-b1, 24 h; how it was run: as §2
CCRF-CEM [19] = experiment: Drug metabolism in human CEM cells assessed as radioactive 2', 3'-didehydro-3'-deoxy-4'-ethynylthymidine triphosphate accumulation at 2 uM assessed per 10^6 cells; format: ADME, cell-based; settings: TDE = time-dependent effect; how it was run: as §1
CCRF-CEM [20] = experiment: Drug metabolism in human CEM cells assessed as radioactive stavudine monophosphate accumulation at 2 uM assessed per 10^6 cells; format: ADME, cell-based; settings: TDE = time-dependent effect; how it was run: as §1
[21] = substrate: Cc1cn([C@H]2C[C@H](N=[N+]=[N-])[C@@H](CO)O2)c(=O)[nH]c1=O; settings: Homo sapiens; H9
[22] = substrate: Cc1cn([C@H]2C[C@H](N=[N+]=[N-])[C@@H](CO)O2)c(=O)[nH]c1=O; settings: Homo sapiens; H9; remark: listed apart in the source

Molecule: C#C[C@@]1(COP(=O)(O)OP(=O)(O)OP(=O)(O)O)C=C[C@H](n2cc(C)c(=O)[nH]c2=O)O1
- Ki/Km [1]: 0.15

Molecule: Cc1cn([C@H]2C=C[C@@H](CO)O2)c(=O)[nH]c1=O [STAVUDINE]
- inhibition [2]: inactive
- Activity (CCRF-CEM [3]): 1.2 pmol
- Activity (CCRF-CEM [4]): tde
- inhibition [5]: Dose-dependent effect
- Activity (CCRF-CEM [6]): tde
- Activity (CCRF-CEM [7]): tde
- Activity (CCRF-CEM [8]): tde
- Stability (CCRF-CEM [9]): 0.2 pmol
- inhibition [10]: inactive
- Activity (CCRF-CEM [11]): 1.2 pmol
- Stability (CCRF-CEM [12]): Unstable
- Activity (CCRF-CEM [13]): 1.2 pmol
- Activity (CCRF-CEM [14]): tde
- Activity (CCRF-CEM [15]): tde
- inhibition at 2 µM [16]: 50%
- Activity (CCRF-CEM [17]): tde
- inhibition at 6 µM [18]: 50%
- Activity (CCRF-CEM [19]): tde
- Activity (CCRF-CEM [20]): tde

Molecule: Cc1cn([C@H]2C=C[C@@H](COP(=O)(O)OP(=O)(O)OP(=O)(O)O)O2)c(=O)[nH]c1=O
- Ki/Km [1]: 1.1

B1: Thymidine kinase, cytosolic (Homo sapiens), P04183 (protein)
chain: MSCINLPTVLPGSPSKTRGQIQVILGPMFSGKSTELMRRVRRFQIAQYKCLVIKYAKDTRYSSSFCTHDRNTMEALPACLLRDVAQEALGVAVIGIDEGQFFPDIVEFCEAMANAGKTVIVAALDGTFQRKPFGAILNLVPLAESVVKLTAVCMECFREAAYTKRLGTEKEVEVIGGADKYHSVCRLCYFKKASGQPAGPDNKENCPVPGKPGEAVAARKLFAPQQILQCSPAN
- Km [21]: 3 µM
- Km [22]: 2.9 µM
